A selection: hits, their analogues and other compounds. The true share with any hit is near 1.9%.
Jurkat NFkB inh: lowers PMA/ionomycin-induced NF-kB signal in Jurkat cells. PMA/ionomycin-induced NF-kB luciferase reporter, luminescence. inhibition, % at 4 µM. 0.53% of 330,000 active; in the data active means inhibition above about 50%
aSyn UTR inh: MLPCN primary screen, SNCA 5' untranslated region; alpha-synuclein 5'UTR reporter, inhibitor activity; inhibition, % (tested at 7.5 µM); 0.82% of 300,000 active; AID 1813; in the data active means inhibition above about 60%;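 further: H4 neuroglioblastoma cells stably carrying SNCA 5'UTR luciferase fusion; 0% = DMSO wells and 100% = positive control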
Lipid droplet: hepatic lipid droplet formation modulation; AML12 mouse hepatocytes, oleate lipid droplets, BODIPY imaging; inhibition, % at 6.5 µM; 0.4% of 240,000 active;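 active means lipid droplet intensity inhibited by at least 50%, with more than 500 cells counted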
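Material – mouse AML12 hepatocyte cell line, fixed after treatment · Compound dosing – one dose, 6.5 µM compound · Times – compound with oleate, overnight · Measured by – Image-based BODIPY and DAPI two-channel analysis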
697 NFkB inh: inhibitors of the PMA/ionomycin-induced NF-kB reporter in 697 B cells; 697 B-cell NF-kB luciferase reporter, 16 h; inhibition, % at 4 µM; 0.33% of 330,000 active; AID 435022; in the data active means inhibition above about 35%
APP transl inh: APP translation inhibition | SH-SY5Y APP 5'UTR-luciferase reporter, luminescence | inhibition, % at 2 µM | AID 1285 | 0.82% of 190,000 active;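 active means inhibition above a set limit, derived from the sample mean plus 3 SD, cut at about 45% in these data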
TAG inh: reduces triacylglycerol accumulation in H9c2 cells | Nile Red lipid (TAG) fluorescence; cells loaded with 200 µM oleic acid | inhibition, % at 12.5 µM | 0.66% of 230,000 active;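 active means pattern-corrected inhibition of lipid staining of at least 50% with the nuclear-stain viability signal not falling by more than 50%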;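 further: 0% = DMSO wells and 100% = triacsin C control wells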
Jurkat NFkB conf: inhibitors of the PMA/ionomycin-induced NF-kB reporter in Jurkat cells, retest. shares compounds with Jurkat NFkB inh. Jurkat NF-kB luciferase, 16 h. inhibition, % at 4 µM. 27% of 2,700 active. AID 435020;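 active means inhibition reaching about 45% at 4 µM in either replicate, limit read from the data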;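 further: plate controls were PMA/ionomycin stimulated DMSO wells for no effect and unstimulated DMSO wells for full effect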
* hit, by the source's call; / = no result shown.

SMILES	Jurkat NFkB inh	aSyn UTR inh	Lipid droplet	697 NFkB inh	APP transl inh	TAG inh	Jurkat NFkB conf
CN1CCN(c2ccc(NC(=O)c3ccc(-c4ccccc4F)o3)cc2)CC1	-170	/	/	-125	/	16	-87
CCOC(=O)c1c(-c2ccc(F)cc2)csc1NC(=O)c1c(-c2ccccc2)noc1C	-11	54	47	-134	-7	/	/
Cc1cc(C)c(NC(=O)C2c3ccccc3Oc3ccccc32)c(C)c1	5	-3	-6	4	-8	/	/
COc1ccc(C(=O)NNC(=S)Nc2ccccc2)cc1	-173	-207	-1	-152	-141	-4	-116
O=[N+]([O-])c1cc2ncccc2c2ncccc12	/	/	/	/	/	22	/
CCn1c(=O)c2sccc2n2c(CCCC(=O)NCCc3ccc(S(N)(=O)=O)cc3)nnc12	-1	-16	0	6	/	/	/
COc1ccc2[nH]c3c(=O)n4c(nc3c2c1)SCCC4	-18	-92	3	8	-13	/	/
COc1cccc(/C=N/Nc2ccc(C(=O)O)cc2)c1O	88*	113*	6	-32	80*	11	57*
Cc1cc(C)cc(-n2ncc3c2CCCC3NC(=O)c2ccccc2)c1 (stereo unspecified)	/	/	/	/	/	12	/
O=c1[nH]c(-c2ccccn2)cc2ccccc12	62*	-118	/	-69	-34	/	-16
COc1ccc(-n2ncc3c2CC(C)(C)CC3NC(=O)c2ccoc2C)cc1 (stereo unspecified)	11	1	13	8	/	-17	/
C[n+]1c2n(c3ccccc31)N=C(c1cc(C(C)(C)C)c(O)c(C(C)(C)C)c1)CS2	52*	68*	-94	-8	30	29	3
Cc1cccc(Nc2nc(N)nc(CCl)n2)c1C	88*	3	2	34	/	80*	24
COc1ccc(NS(=O)(=O)c2cc(NC(=O)c3sccc3C)ccc2N2CCOCC2)cc1	50*	-43	0	-11	/	20	2
COc1ccc(OC)c(NC(=O)CSc2nc3ccccc3c3nc4ccccc4n23)c1	/	/	1	/	-2	/	/
OC(c1cc(-c2ccc(C(F)(F)F)cc2)nc(C(F)(F)F)c1)C1CCCCN1 (stereo unspecified)	52*	103*	-13	-22	/	/	18
CCn1c(C)cc(C(=O)CN2C(=O)c3ccccc3S2(=O)=O)c1C	69*	/	/	20	/	-8	39
CN1CCN(c2ccc(NC(=O)c3ccc(Br)o3)cc2)CC1	-121	-57	6	-31	/	3	/
Cc1ccc(S(=O)(=O)/N=C2\C=C(Nc3ccc(O)cc3)C(=O)c3ccccc32)cc1	64*	/	/	19	/	116	99*
O=C(Nc1ccccc1)c1ccc(-c2ccccc2)s1	-194	-215	5	9	-60	-4	-66
CC1=Nc2cc(C(=O)NCC3CCCO3)ccc2Sc2ccc(C)cc21 (stereo unspecified)	49	44	-130	-37	/	/	/
COC(=O)c1c(-c2ccccc2)csc1NC(=O)c1ccco1	-153	-168	/	-219	-23	/	-69
Cc1ccc(NC(=O)c2ccc(Cn3cc([N+](=O)[O-])cn3)cc2)c(C)c1	2	11	-4	19	-4	/	/
CN(C(=O)COC(=O)CNC(=O)c1ccc(Cl)cc1Cl)c1ccccc1	12	8	15	8	-30	2	/
O=C(Nc1ccc2c(c1)OCCO2)c1cc2sccc2n1Cc1ccc(F)cc1	-35	-110	/	-69	-58	43	/
SMILES	Jurkat NFkB inh	aSyn UTR inh	Lipid droplet	697 NFkB inh	APP transl inh	TAG inh	Jurkat NFkB conf
CC(Sc1nc(N)cc(=O)[nH]1)C(=O)Nc1ccc(N2CCOCC2)cc1 (stereo unspecified)	/	/	/	/	/	5	/
COC(=O)c1sc(N)c(C(=O)OC)c1COC(=O)c1c(C)noc1C	68*	40	/	-11	43	/	21
C=CC[n+]1c(-c2ccc(Cl)cc2Cl)csc1Nc1c(C)n(C)n(-c2ccccc2)c1=O	16	14	-14	2	19	-11	/
CC(C)(C)OC(=O)NNC(=O)Nc1ccccc1C(F)(F)F	0	4	9	2	-3	4	/
O=c1c2ccccc2oc2cc(NCCCN3CCOCC3)ccc12	-184	-127	/	-219	/	7	-53
CC(=O)NC12CC3CC(C1)CC(C(=O)OCC(=O)c1ccc4c(c1)OCCO4)(C3)C2	-164	-134	/	-8	-156	-14	-81
